Results: ChEMBL document CHEMBL1125464, “1,3,6-trisubstituted indoles as peptidoleukotriene antagonists: benefits of a second, polar, pyrrole substituent” (J Med Chem, 1992)

Assays:
Cavia porcellus [1] = species on record: Cavia porcellus; assay: Dissociation constant on guinea pig tracheal spirals utilizing LTE4 as agonist; conditions: Trachea
Cavia porcellus [2] = species on record: Cavia porcellus; assay: Inhibition of LTE4 (8 nM) induced contraction of guinea pig tracheal spirals at a concentration of 0.1 uM; format: functional, Trachea
Summary of the method: (§1)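 Paired tracheal spirals at 37 °C in Krebs gassed with 95% O2/5% CO2 under 2 g tension, given repeated LTE4 challenges of 10 min. Compound or vehicle added 10 min before a third challenge. % inhibition = (2nd − 3rd response)/2nd × 100, corrected by subtracting the vehicle value. Paired t test, n ≥ 4.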

Cavia porcellus [3] = species on record: Cavia porcellus; assay: Inhibition of LTE4 (8 nM) induced contraction of guinea pig tracheal spirals at a concentration of 1 nM; format: functional, Trachea
Summary of the method: as §1

Cavia porcellus [4] = assay: Protection of conscious guinea pig lung function was determined by comparison of time required for the challenged animals to exhibit labored abdominal breathing after oral dose of 30 uM/kg; format: functional
Summary of the method: (§2)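 Conscious guinea pigs pretreated with indomethacin (10 mg/kg ip) and propranolol (5 mg/kg ip). Compound in PEG400 (<10% v/v)/PBS given orally 180 min before a challenge of up to 5 min with aerosolized 60 uM LTD4. Time to abdominal dyspnea scored blind. % protection is taken against vehicle controls; no end point by 300 s counts as 100%. Unpaired t test.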

Cavia porcellus [5] = species on record: Cavia porcellus; assay: Inhibition constant for the displacement of [3H]LTD4 on guinea pig lung parenchymal membranes; design: species or system Lung parenchyma
Summary of the method: (§3)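 Membranes from perfused lungs of male Hartley guinea pigs (300-400 g) in PIPES pH 7.5 with 10 mM CaCl2, 10 mM MgCl2, 2 mM cysteine and 2 mM glycine. 1 nM 3H-LTD4 at 22 °C for 30 min; nonspecific binding with 2 uM LTD4. Filtration, then scintillation counting. IC50 by nonlinear least squares, Ki by Cheng-Prusoff; mean of two experiments in duplicate.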

Cavia porcellus [6] = species on record: Cavia porcellus; assay: Compound was evaluated for the displacement of [3H]LTD4 on guinea pig lung parenchymal membranes; design: species or system Lung parenchyma
Summary of the method: as §3

Cavia porcellus [7] = species on record: Cavia porcellus; assay: Inhibition of LTE4 (8 nM) induced contraction of guinea pig tracheal spirals at a concentration of 100 nM; format: functional, Trachea
Summary of the method: as §1

Cavia porcellus [8] = assay: Protection of conscious guinea pig lung function was determined by comparison of time required for the challenged animals to exhibit labored abdominal breathing after oral dose of 10 uM/kg; format: functional
Summary of the method: as §2

Cavia porcellus [9] = species on record: Cavia porcellus; assay: Inhibition of LTE4 (8 nM) induced contraction of guinea pig tracheal spirals at a concentration of 1 uM; format: functional, Trachea
Summary of the method: as §1

[10] = Negative logarithm of the molar dissociation constant; format: ADME
Summary of the method: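 Paired guinea pig tracheal spirals at 37 °C in Krebs gassed with 95% O2/5% CO2, 2 g resting tension. Responses expressed relative to 30 uM carbachol. Antagonist or vehicle preincubated 30 min, then cumulative LTE4 concentration-response curves, one per tissue. EC50 by linear regression; KB = [antagonist]/(dose ratio − 1), per Furchgott.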

Cavia porcellus [11] = species on record: Cavia porcellus; assay: Inhibition of LTE4 (8 nM) induced contraction of guinea pig tracheal spirals at a concentration of 3.3 uM; format: functional, Trachea
Summary of the method: as §1

Cavia porcellus [12] = species on record: Cavia porcellus; assay: Inhibition of LTE4 (8 nM) induced contraction of guinea pig tracheal spirals at a concentration of 10 nM; format: functional, Trachea
Summary of the method: as §1

Cavia porcellus [13] = species on record: Cavia porcellus; assay: Inhibition of LTE4 (8 nM) induced contraction of guinea pig tracheal spirals at a concentration of 0.50 uM; format: functional, Trachea
Summary of the method: as §1

Cavia porcellus [14] = species on record: Cavia porcellus; assay: Inhibition of LTE4 (8 nM) induced contraction of guinea pig tracheal spirals at a concentration of 0.33 uM; format: functional, Trachea
Summary of the method: as §1

Cavia porcellus [15] = species on record: Cavia porcellus; assay: Inhibition of LTE4 (8 nM) induced contraction of guinea pig tracheal spirals at a concentration of 3.3 uM; NS=not statistically significant; format: functional; conditions: Trachea
Summary of the method: as §1

Cavia porcellus [16] = assay: Protection of conscious guinea pig lung function was determined by comparison of time required for the challenged animals to exhibit labored abdominal breathing after oral dose of 3 uM/kg; format: functional
Summary of the method: as §2

Cavia porcellus [17] = species on record: Cavia porcellus; assay: Inhibition of LTE4 (8 nM) induced contraction of guinea pig tracheal spirals at a concentration of 0.5 uM; NS=not statistically significant; format: functional; conditions: Trachea
Summary of the method: as §1

For `COc1cc(C(=O)O)ccc1Cn1ccc2ccc(NC(=O)OC3CCCC3)cc21`, the Kb (Cavia porcellus [1]) was 15.7 nM and the Inhibition (Cavia porcellus [2]) was 61%.

`CCCC(=O)c1cn(Cc2ccc(C(=O)O)cc2OC)c2cc(NC(=O)CC3CCCC3)ccc12` showed an Inhibition (Cavia porcellus [2]) of 96%.

In the case of `CNC(=O)CCc1cn(Cc2ccc(C(=O)NS(=O)(=O)c3ccccc3C)cc2OC)c2cc(C(=O)NCC3CCCC3)ccc12`, the Kb (Cavia porcellus [1]) is reported as 0.399 nM, the Inhibition (Cavia porcellus [3]) is reported as 57% and the Protection (Cavia porcellus [4]) is reported as 44%. It also gave a Ki (Cavia porcellus [5]) of 1.53 nM.

`CCN(CC)C(=O)CCc1cn(Cc2ccc(C(=O)NS(=O)(=O)c3ccccc3C)cc2OC)c2cc(C(=O)NCC3CCCC3)ccc12` showed a Ki (Cavia porcellus [6]) of 0.54 nM.

`COc1cc(C(=O)NS(=O)(=O)c2ccccc2C)ccc1Cn1ccc2ccc(OCCC3CCCC3)cc21` gave an Inhibition (Cavia porcellus [7]) of 21%.

`CNC(=O)CCc1cn(Cc2ccc(C(=O)NS(=O)(=O)c3ccccc3)cc2OC)c2cc(NC(=O)CC3CCCC3)ccc12` showed a Kb (Cavia porcellus [1]) of 0.0197 nM and a Protection (Cavia porcellus [8]) of 74%.

Molecule `CCCC(=O)c1cn(Cc2ccc(C(=O)NS(=O)(=O)c3ccccc3)cc2OC)c2cc(NC(=O)CC3CCCC3)ccc12` has a Kb (Cavia porcellus [1]) of 0.496 nM.

Molecule `COc1cc(C(=O)O)ccc1Cc1cn(C)c2ccc(C(=O)NCC3CCCC3)cc12` has an Inhibition (Cavia porcellus [9]) of 33% and a Ki (Cavia porcellus [5]) of 422 nM.

With `COc1cc(C(=O)O)ccc1Cc1cn(C)c2ccc(NC(=O)OC3CCCC3)cc12` the pKB [10] was 7.84.

Molecule `COc1cc(C(=O)O)ccc1Cn1ccc2ccc(C(=O)NCC3CCCC3)cc21` has an Inhibition (Cavia porcellus [11]) of 45%.

For `COc1cc(C(=O)NS(=O)(=O)c2ccccc2C)ccc1Cc1cn(C(C)C(=O)N(C)C)c2ccc(C(=O)NCC3CCCC3)cc12` (stereo unspecified), the Kb (Cavia porcellus [1]) was 12.1 nM.

Molecule `COc1cc(C(=O)NS(=O)(=O)c2ccccc2C)ccc1Cc1cn(C)c2ccc(C(=O)NCC3CCCC3)cc12` has a Kb (Cavia porcellus [1]) of 4.28 nM, an Inhibition (Cavia porcellus [12]) of 36% and a Ki (Cavia porcellus [6]) of 3.21 nM.

Molecule `CCN(CC)C(=O)/C=C/c1cn(Cc2ccc(C(=O)NS(=O)(=O)c3ccccc3C)cc2OC)c2cc(C(=O)NCC3CCCC3)ccc12` has a Ki (Cavia porcellus [6]) of 4.9 nM.

Work on `COc1cc(C(=O)O)ccc1Cn1cc(Cl)c2ccc(NC(=O)OC3CCCC3)cc21` yielded an Inhibition (Cavia porcellus [2]) of 41%.

With `COc1cc(C(=O)NS(=O)(=O)c2ccccc2C)ccc1Cc1nn(C)c2ccc(C(=O)NCC3CCCC3)cc12` the Ki (Cavia porcellus [6]) was 1.87 nM.

With `CCCCOC(=O)Nc1ccc2ccn(Cc3ccc(C(=O)O)cc3OC)c2c1` the Kb (Cavia porcellus [1]) was 155 nM, the Inhibition (Cavia porcellus [13]) was 54% and the Inhibition (Cavia porcellus [14]) was 25%.

For `CCCCOC(=O)Nc1ccc2c(Br)c(Br)n(Cc3ccc(C(=O)O)cc3OC)c2c1`, the NS (Cavia porcellus [15]) was “not statistically significant”.

With `COc1cc(C(=O)NS(=O)(=O)c2ccccc2C)ccc1Cn1cc(CCC(N)=O)c2ccc(NC(=O)CC3CCCC3)cc21` the Kb (Cavia porcellus [1]) was 0.095 nM and the Protection (Cavia porcellus [16]) was 63%.

Molecule `COc1cc(C(=O)NS(=O)(=O)c2ccccc2)ccc1Cn1ccc2ccc(NC(=O)CC3CCCC3)cc21` has a Kb (Cavia porcellus [1]) of 0.243 nM and a Protection (Cavia porcellus [4]) of 43%.

With `CCCn1cc(Cc2ccc(C(=O)O)cc2OC)c2cc(NC(=O)OC3CCCC3)ccc21` the pKB [10] was 7.72.

For `COc1cc(C(=O)NS(=O)(=O)c2ccccc2C)ccc1Cn1cc(CC(C)C(=O)N(C)C)c2ccc(C(=O)NCC3CCCC3)cc21` (stereo unspecified), the Kb (Cavia porcellus [1]) was 0.65 nM, the Protection (Cavia porcellus [8]) was 37% and the Ki (Cavia porcellus [6]) was 2.32 nM.

Work on `COc1cc(C(=O)O)ccc1Cc1cn(C2CCCC2)c2ccc(NC(=O)OC3CCCC3)cc12` yielded a pKB [10] of 7.67.

Work on `COC(=O)CCc1cn(Cc2ccc(C(=O)NS(=O)(=O)c3ccccc3)cc2OC)c2cc(NC(=O)CC3CCCC3)ccc12` yielded a Kb (Cavia porcellus [1]) of 0.273 nM and a Protection (Cavia porcellus [8]) of 63%.

Work on `COc1cc(C(=O)NS(=O)(=O)c2ccccc2)ccc1Cn1ccc2ccc(C(=O)NCC3CCCC3)cc21` yielded a Kb (Cavia porcellus [1]) of 14.2 nM, an Inhibition (Cavia porcellus [7]) of 46% and a Ki (Cavia porcellus [5]) of 86.8 nM.

For `CCCCOC(=O)Nc1ccc2c(C)c(C)n(Cc3ccc(C(=O)O)cc3OC)c2c1`, the Inhibition (Cavia porcellus [11]) was 81% and the NS (Cavia porcellus [17]) was “not statistically significant”.

With `COc1cc(C(=O)NS(=O)(=O)c2ccccc2)ccc1Cn1cc(CCC(=O)O)c2ccc(NC(=O)CC3CCCC3)cc21` the Kb (Cavia porcellus [1]) was 0.0731 nM and the Protection (Cavia porcellus [8]) was 35%.

`COc1cc(C(=O)O)ccc1Cc1nn(C)c2ccc(C(=O)NCC3CCCC3)cc12` showed an Inhibition (Cavia porcellus [11]) of 37%.
